For four compounds, MIC, MBC and Ratio results are on record in ChEMBL document CHEMBL3596093, “Synthesis and antimicrobial evaluation of 5-aryl-1,2,4-triazole-3-thione derivatives containing a rhodanine moiety” (2015).

For test [1], the system named is Streptococcus mutans. As to the kind of experiment: Antibacterial activity against Streptococcus mutans 3065 after 24 hrs by two-fold serial dilution method. It counts as functional. The following applies: Streptococcus mutans, 3065, 24 h. The essentials:
(§1)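 Strains grown to mid-log phase in Mueller-Hinton broth, then diluted 1000-fold in the same broth to about 10^5 CFU/mL. Compounds were made up as DMSO stocks and two-fold serially diluted from a final top concentration of 64 µg/mL. Incubation was 37 °C for 24 h. Growth was read as absorbance at 630 nm on a microplate reader. MIC assays were run in triplicate.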

Test [2] relates to Streptococcus mutans. The experiment in a line: Bactericidal activity against Streptococcus mutans 3065 after 24 hrs by agar plate method. It counts as functional. To be noted: Streptococcus mutans, 3065, 24 h. An outline of the steps: (§2)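 Samples of 5 µL from MIC wells with no visible growth were plated onto fresh Mueller-Hinton agar and incubated a further 24 h at 37 °C. MBC is the lowest concentration giving no visible colony growth on the agar. Assays were run in triplicate.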

Test [3] deals with Escherichia coli. As to the kind of experiment: Antibacterial activity against Escherichia coli KCTC 1924 after 24 hrs by two-fold serial dilution method. It counts as functional. To be noted: KCTC 1924, 24 h. The essentials:
as §1

Test [4] has as its system Staphylococcus aureus. As to the kind of experiment: Bactericidal activity against Staphylococcus aureus KCTC 503 after 24 hrs by agar plate method. The following applies: KCTC 503, 24 h. The format is functional. The essentials: (§3)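 5 µL from each well without visible growth plated on fresh Mueller-Hinton agar, then 37 °C for a further 24 h. MBC is the lowest concentration giving no visible colonies. Run in triplicate.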

Test [5] relates to Staphylococcus aureus. As to the kind of experiment: Antibacterial activity against quinolone-resistant Staphylococcus aureus CCARM 3505 after 24 hrs by two-fold serial dilution method. The following applies: CCARM 3505, 24 h. The format is functional. An outline of the steps:
(§4)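 Broth microdilution MIC. Bacteria grown to mid-log phase in Mueller-Hinton broth, diluted 1000-fold, about 10^5 CFU/mL. Compounds from DMSO stocks, two-fold serial dilution from a final 64 µg/mL. Incubation at 37 °C for 24 h. Growth read as absorbance at 630 nm on a microplate reader. Run in triplicate.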

The test system of test [6] is Staphylococcus aureus. The experiment in a line: Bactericidal activity against methicillin-resistant Staphylococcus aureus CCARM 3167 after 24 hrs by agar plate method. The format is functional. The following applies: CCARM 3167, 24 h. The essentials:
as §3

The subject of test [7] is Salmonella typhimurium. As to the kind of experiment: Antibacterial activity against Salmonella typhimurium 2421 after 24 hrs by two-fold serial dilution method. The format is functional, Salmonella enterica subsp. enterica serovar Typhimurium. The following applies: Salmonella enterica, 2421, 24 h. An outline of the steps: as §1
The test system of test [8] is Staphylococcus aureus. As to the kind of experiment: Bactericidal activity against quinolone-resistant Staphylococcus aureus CCARM 3519 after 24 hrs by agar plate method. The following applies: CCARM 3519, 24 h. It counts as functional. The essentials:
as §3

The test system of test [9] is Candida albicans. As to the kind of experiment: Antifungal activity against Candida albicans 7535 after 24 hrs by two-fold serial dilution method. It counts as functional. The following applies: Candida albicans, 7535, 24 h.
The test system of test [10] is Staphylococcus aureus. As to the kind of experiment: Bactericidal activity against Staphylococcus aureus RN4220 after 24 hrs by agar plate method. The format is functional. The following applies: RN4220, 24 h. The essentials: as §2
Test [11] relates to Staphylococcus aureus. The experiment in a line: Antibacterial activity against quinolone-resistant Staphylococcus aureus CCARM 3519 after 24 hrs by two-fold serial dilution method. The following applies: CCARM 3519, 24 h. The format is functional. The essentials:
as §4

Test [12] relates to Staphylococcus aureus. The experiment in a line: Antibacterial activity against Staphylococcus aureus KCTC 503 after 24 hrs by two-fold serial dilution method. The format is functional. The following applies: KCTC 503, 24 h. The essentials:
as §1

The subject of test [13] is Staphylococcus aureus. The experiment in a line: Antibacterial activity against Staphylococcus aureus KCTC 209 after 24 hrs by two-fold serial dilution method. The format is functional. The following applies: KCTC 209, 24 h. The essentials:
as §1

Test [14] has as its system Staphylococcus aureus. As to the kind of experiment: Ratio of MBC to MIC for Staphylococcus aureus KCTC 503. It counts as functional. An outline of the steps: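 The ratio divides MBC by MIC for the same strain. MIC comes from two-fold broth microdilution in Mueller-Hinton broth (about 10^5 CFU/mL, 37 °C, 24 h, absorbance at 630 nm). MBC comes from subculturing 5 µL from clear wells onto Mueller-Hinton agar for another 24 h at 37 °C, taken as the lowest concentration with no colonies.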

In test [15] the test system is Staphylococcus aureus. As to the kind of experiment: Antibacterial activity against methicillin-resistant Staphylococcus aureus CCARM 3167 after 24 hrs by two-fold serial dilution method. The format is functional. The following applies: CCARM 3167, 24 h. An outline of the steps: as §4
For test [16], the system named is Pseudomonas aeruginosa. The experiment in a line: Antibacterial activity against Pseudomonas aeruginosa 2742 after 24 hrs by two-fold serial dilution method. It counts as functional. The following applies: Pseudomonas aeruginosa, 2742, 24 h. An outline of the steps:
as §1

In test [17] the test system is Staphylococcus aureus. The experiment in a line: Antibacterial activity against Staphylococcus aureus RN4220 after 24 hrs by two-fold serial dilution method. The format is functional. To be noted: RN4220, 24 h. The essentials:
as §4

In test [18] the test system is Staphylococcus aureus. The experiment in a line: Bactericidal activity against methicillin-resistant Staphylococcus aureus CCARM 3506 after 24 hrs by agar plate method. The format is functional. To be noted: CCARM 3506, 24 h. The essentials:
as §3

For test [19], the system named is Pseudomonas aeruginosa. As to the kind of experiment: Antibacterial activity against Pseudomonas aeruginosa 2004 after 24 hrs by two-fold serial dilution method. It counts as functional. The following applies: Pseudomonas aeruginosa, 2004, 24 h. The essentials: as §1
Test [20] relates to Staphylococcus aureus. The experiment in a line: Bactericidal activity against quinolone-resistant Staphylococcus aureus CCARM 3505 after 24 hrs by agar plate method. It counts as functional. The following applies: CCARM 3505, 24 h. The essentials:
as §3

For test [21], the system named is Staphylococcus aureus. As to the kind of experiment: Antibacterial activity against methicillin-resistant Staphylococcus aureus CCARM 3506 after 24 hrs by two-fold serial dilution method. The format is functional. To be noted: CCARM 3506, 24 h. The essentials: as §4
In test [22] the test system is Escherichia coli. The experiment in a line: Antibacterial activity against Escherichia coli CCARM 1356 after 24 hrs by two-fold serial dilution method. The format is functional. To be noted: CCARM 1356, 24 h. An outline of the steps:
as §1

Test [23] concerns Escherichia coli. As to the kind of experiment: Bactericidal activity against Escherichia coli KCTC 1924 after 24 hrs by agar plate method. The format is functional. The following applies: KCTC 1924, 24 h. An outline of the steps: as §2
For test [24], the system named is Staphylococcus aureus. As to the kind of experiment: Bactericidal activity against Staphylococcus aureus KCTC 209 after 24 hrs by agar plate method. It counts as functional. To be noted: KCTC 209, 24 h. An outline of the steps: as §2

The structures appear in SMILES notation. ≈ marks a conversion by molar mass, not a printed value.

With `Cc1cccc(-c2n[nH]c(=S)n2/N=C/c2ccc(/C=C3\SC(=S)N([C@@H](Cc4ccccc4)C(=O)O)C3=O)cc2)c1`, the MIC – broadly, the least concentration at which growth counts as inhibited – was 64 µg/mL (≈ 109 µM) in [1]; more than 128 µg/mL in [3]; 16 µg/mL (≈ 27.3 µM) in test [5]; more than 128 µg/mL in test [7]; more than 64 µg/mL in test [9]; 16 µg/mL (≈ 27.3 µM) in test [11]. Moreover, the minimal inhibitory concentration (MIC) is 64 µg/mL (≈ 109 µM) in test [12]; more than 64 µg/mL in test [13]; 16 µg/mL (≈ 27.3 µM) in [15]; more than 128 µg/mL in test [16]; 32 µg/mL (≈ 54.6 µM) in test [17]; more than 128 µg/mL in test [19]. Besides, the MIC was 16 µg/mL (≈ 27.3 µM) in test [21] and more than 128 µg/mL in test [22]. Besides, the minimal bactericidal concentration (MBC) (as a rule, the lowest tested concentration that kills the bacteria rather than only halting them) in test [2] was 256 µg/mL (≈ 437 µM); in test [4], 128 µg/mL (≈ 219 µM); in [6], 128 µg/mL (≈ 219 µM); in [8] it was 128 µg/mL (≈ 219 µM); in [10], 32 µg/mL (≈ 54.6 µM); in test [18], 64 µg/mL (≈ 109 µM). In test [20], this compound had an MBC of 64 µg/mL (≈ 109 µM). For the same compound, the Ratio result in test [14] is “<=4”.
Consider `O=C1NC(=S)S/C1=C\c1ccc(/C=N/n2c(-c3ccccc3Br)n[nH]c2=S)cc1`, for which the minimal inhibitory concentration (MIC) in test [1] was 16 µg/mL (≈ 31.8 µM); in test [3], 16 µg/mL (≈ 31.8 µM); in test [5], 16 µg/mL (≈ 31.8 µM); in [7], more than 128 µg/mL; in test [9], more than 64 µg/mL; in test [11], 16 µg/mL (≈ 31.8 µM). Also, the MIC in [12] was 16 µg/mL (≈ 31.8 µM); in test [13], 64 µg/mL (≈ 127 µM); in [15] it was 16 µg/mL (≈ 31.8 µM); in test [16], more than 128 µg/mL; in [17], 16 µg/mL (≈ 31.8 µM); in test [19], more than 128 µg/mL. Further, the figures for the MIC in test [21] and in test [22] were 16 µg/mL (≈ 31.8 µM) and more than 128 µg/mL, respectively. Besides, the minimal bactericidal concentration (MBC) in test [2] is more than 128 µg/mL; in test [4], more than 128 µg/mL; in test [6], more than 128 µg/mL; in test [8] it was more than 128 µg/mL; in [23], more than 128 µg/mL; in test [10], 128 µg/mL (≈ 255 µM). The MBC in test [18] was more than 128 µg/mL; in [20], more than 128 µg/mL; in [24], more than 256 µg/mL.
On to `O=C(O)CN1C(=O)/C(=C/c2ccc(/C=N/n3c(-c4ccc(F)cc4)n[nH]c3=S)cc2)SC1=S`, for which the MIC was more than 64 µg/mL in [1]; more than 128 µg/mL in [3]; more than 64 µg/mL in [5]; more than 128 µg/mL in [7]; more than 64 µg/mL in test [9]; 32 µg/mL (≈ 64.1 µM) in test [11]. The MIC is more than 64 µg/mL in test [12]; 64 µg/mL (≈ 128 µM) in test [13]; 16 µg/mL (≈ 32 µM) in test [15]; more than 128 µg/mL in test [16]; 64 µg/mL (≈ 128 µM) in test [17]; more than 128 µg/mL in test [19]. Moreover, the MIC in test [21] is more than 64 µg/mL; in test [22] it was more than 128 µg/mL. The MBC was more than 128 µg/mL in [6], more than 256 µg/mL in test [8], more than 256 µg/mL in test [10] and more than 256 µg/mL in test [24].
As for `Cc1cccc(-c2n[nH]c(=S)n2/N=C/c2ccc(/C=C3\SC(=S)NC3=O)cc2)c1`, the minimal inhibitory concentration (MIC) in test [1] was more than 64 µg/mL; in test [3], 32 µg/mL (≈ 73.1 µM); in test [5], 32 µg/mL (≈ 73.1 µM); in test [7] it was more than 128 µg/mL; in test [9], more than 64 µg/mL; in test [11], 32 µg/mL (≈ 73.1 µM). The minimum inhibitory concentration (MIC) is 32 µg/mL (≈ 73.1 µM) in test [12]; more than 64 µg/mL in [13]; 64 µg/mL (≈ 146 µM) in test [15]; more than 128 µg/mL in [16]; 32 µg/mL (≈ 73.1 µM) in test [17]; more than 128 µg/mL in test [19]. In addition, the MIC is 32 µg/mL (≈ 73.1 µM) in [21] and more than 128 µg/mL in [22]. In addition, the MBC was more than 256 µg/mL in test [4]; more than 256 µg/mL in [6]; more than 256 µg/mL in [8]; 256 µg/mL (≈ 585 µM) in test [23]; more than 256 µg/mL in [10]; more than 256 µg/mL in [18]. Also, in [20], the MBC is more than 256 µg/mL.
